Measured values published in ChEMBL document CHEMBL2321789, “Discovery of Indenopyrazoles as a New Class of Hypoxia Inducible Factor (HIF)-1 Inhibitors” (ACS Med Chem Lett, 2013).
Activity calls are given as the source filed them. The rule behind the calls is not given here.

Columns and labels:
PC-3 = assay: Cytotoxicity against human PC3 cells after 72 hrs by MTT assay; format: functional, cell-based; conditions: PC-3, 72 h
Procedure, shortened: (§1)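 Cells exposed to compound at 0.1–30 μM for 72 h; viability read by MTT assay.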

HepG2 = assay: Cytotoxicity against human HepG2 cells after 72 hrs by MTT assay; format: functional, cell-based; conditions: HepG2, 72 h; procedure, shortened: as §1
HeLa [1] = assay: Cytotoxicity against human HeLa cells after 72 hrs by MTT assay; format: functional, cell-based; procedure, shortened: as §1
[2] = biological target: T1, Hypoxia-inducible factor 1-alpha (Homo sapiens, UniProt Q16665); assay: Inhibition of hypoxia-induced HIF1alpha transcriptional activity in human HeLa cells expressing HRE-Luc at 30 uM after 12 hrs by luciferase reporter gene assay; format: cell-based
Procedure, shortened: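 Reporter HeLa cells stably carrying HRE-firefly luciferase plus CMV-renilla luciferase, incubated 12 h with compound under 1% oxygen. Supernatant removed, then dual luciferase assay. Triplicate samples, mean ± SD.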
Target sequence in this assay (Q16665 whole entry, looked up): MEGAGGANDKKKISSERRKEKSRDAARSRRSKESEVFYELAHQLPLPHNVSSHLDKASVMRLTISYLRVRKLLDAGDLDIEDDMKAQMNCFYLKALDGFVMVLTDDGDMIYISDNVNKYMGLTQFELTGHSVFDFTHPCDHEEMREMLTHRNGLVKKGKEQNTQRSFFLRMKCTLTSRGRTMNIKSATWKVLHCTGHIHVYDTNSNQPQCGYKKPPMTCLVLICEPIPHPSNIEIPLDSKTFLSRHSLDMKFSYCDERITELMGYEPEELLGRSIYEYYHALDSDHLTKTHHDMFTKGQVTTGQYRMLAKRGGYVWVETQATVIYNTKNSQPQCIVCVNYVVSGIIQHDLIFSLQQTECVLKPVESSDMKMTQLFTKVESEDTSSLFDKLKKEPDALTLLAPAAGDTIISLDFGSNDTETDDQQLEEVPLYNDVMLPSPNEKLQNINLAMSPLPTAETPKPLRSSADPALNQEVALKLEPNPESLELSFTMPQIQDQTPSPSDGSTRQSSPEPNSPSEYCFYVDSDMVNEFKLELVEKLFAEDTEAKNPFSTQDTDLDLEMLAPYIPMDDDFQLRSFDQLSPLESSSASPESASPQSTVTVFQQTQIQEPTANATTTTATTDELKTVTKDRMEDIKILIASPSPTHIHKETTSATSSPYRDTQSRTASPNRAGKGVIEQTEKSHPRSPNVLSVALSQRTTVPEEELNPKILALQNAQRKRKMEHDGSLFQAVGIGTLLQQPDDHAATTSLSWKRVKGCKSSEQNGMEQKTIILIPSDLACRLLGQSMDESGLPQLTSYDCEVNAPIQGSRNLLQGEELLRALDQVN

HCT-116 = assay: Cytotoxicity against human HCT116 cells after 72 hrs by MTT assay; format: functional, cell-based; conditions: HCT-116, 72 h; procedure, shortened: as §1
[3] = biological target: T1, Hypoxia-inducible factor 1-alpha; assay: Inhibition of hypoxia-induced HIF1alpha transcriptional activity in human HeLa cells expressing HRE-Luc after 12 hrs by luciferase reporter gene assay; format: cell-based
Target sequence in this assay (Q16665 whole entry): as the sequence (Q16665 whole entry, looked up) above

HeLa [4] = assay: Inhibition of hypoxia-induced HIF1alpha accumulation in human HeLa cells at 30 uM after 4 hrs by Western blot analysis; format: functional, cell-based
Procedure, shortened: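 HeLa cells under hypoxia (1% oxygen) treated with compound for 4 h at a range of concentrations. HIF-1α protein detected by immunoblot with specific antibody, tubulin as internal control.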

HeLa [5] = assay: Inhibition of hypoxia-induced HIF1alpha nuclear translocation in human HeLa cells at 30 uM after 4 hrs by immunofluorescence analysis; format: functional, cell-based
Procedure, shortened: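 Under 1% oxygen, HeLa cells incubated 4 h with compound. HIF-1α localization imaged by immunofluorescence with specific antibody; nuclei stained with DAPI.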

HeLa [6] = conditions: Homo sapiens, 1 uM
HeLa [7] = conditions: Homo sapiens, 0.1 to 10 uM
HeLa [8] = conditions: Homo sapiens, 0.001 to 1 uM

| inhibition [2] [%] | IC50 [3] [µM] | SMILES | IC50 (PC-3) [µM] | IC50 (HepG2) [µM] | IC50 (HeLa [1]) [µM] | IC50 (HCT-116) [µM] | inhibition (HeLa [4]) | inhibition (HeLa [5]) | inhibition (HeLa [6]) | inhibition (HeLa [7]) | inhibition (HeLa [8]) |
| --- | --- | --- | --- | --- | --- | --- | --- | --- | --- | --- | --- |
| 28 |  | c1ccc(Nc2n[nH]c3c2Cc2cc4c(cc2-3)OCO4)cc1 | 22.3 | 11.2 | 8.5 | 5.2 |  |  |  |  |  |
|  | 0.034 | COc1cccc2c1Cc1c(Nc3ccc4c(c3)OCCO4)n[nH]c1-2 | 6.9 | 7 | 2.1 | 5.9 |  |  |  |  |  |
|  | 3.2 | COc1ccc(Nc2n[nH]c3c2Cc2ccccc2-3)cc1OC | > 30 | 3.8 | 1.8 | 0.73 |  |  |  |  |  |
| 0 |  | c1ccc(Nc2n[nH]c3c2Cc2ccccc2-3)cc1 | > 30 | 24.2 | 17.6 | 17.5 |  |  |  |  |  |
| 0 | > 30 | COc1cc2c(cc1OC)-c1n[nH]c(Nc3ccccc3)c1C2 | 0.72 | 0.24 | < 0.1 | < 0.1 |  |  |  |  |  |
| 18 | > 30 | COc1ccc2c(c1)-c1n[nH]c(Nc3ccccc3)c1C2 | > 30 | 15.4 | 13.4 | 1.5 |  |  |  |  |  |
|  | > 30 | c1ccc(Nc2[nH]nc3c2Cc2ccccc2-3)cc1 |  |  |  |  |  |  |  |  |  |
|  | 0.214 | Nc1ccc(NC(=O)Nc2cccc3c2C(=O)c2c-3n[nH]c2-c2ccc3c(c2)OCO3)cc1 |  |  |  |  |  |  |  |  |  |
| 41 | > 30 | COc1cccc2c1Cc1c-2n[nH]c1Nc1ccccc1 | 21.7 | 5.2 | 1.6 | 2.3 |  |  |  |  |  |
| 3 | > 30 | COc1cccc2c1-c1[nH]nc(Nc3ccccc3)c1C2 | 3.2 | 0.75 | 0.57 | 0.57 |  |  |  |  |  |
|  | 0.27 | c1ccc2c(c1)Cc1c-2n[nH]c1Nc1ccc2c(c1)OCO2 | 23.7 | 12.7 | 5.8 | 6.9 |  |  |  |  |  |
|  | > 30 | c1ccc(Nc2[nH]nc3c2Cc2cc4c(cc2-3)OCO4)cc1 |  |  |  |  |  |  |  |  |  |
|  | 21 | COC(=O)c1ccc(O)c(NC(=O)COc2ccc(C34CC5CC(CC(C5)C3)C4)cc2)c1 | > 30 | > 30 | > 30 | > 30 | Active | Active |  |  |  |
|  |  | c1ccc2c(c1)Cc1c(Nc3ccc4c(c3)OCCO4)n[nH]c1-2 | 25.4 | 3.7 | 1.8 | 2.1 |  |  | inactive | inactive | inactive |
|  | 6.1 | COc1cccc(Nc2n[nH]c3c2Cc2ccccc2-3)c1 | > 30 | 6.8 | 2.9 | 2.2 |  |  |  |  |  |
|  |  | OCc1ccc(-c2nn(Cc3ccccc3)c3ccccc23)o1 | > 30 | 2.2 | 29.3 | 2.2 |  |  |  |  |  |
| 28 | > 30 | COc1ccc2c(c1)Cc1c-2n[nH]c1Nc1ccccc1 | < 0.1 | < 0.1 | < 0.1 | < 0.1 |  |  |  |  |  |
|  | 1.4 | COc1ccc(Nc2n[nH]c3c2Cc2ccccc2-3)cc1 | 28.8 | 9.1 | 2.6 | 3.1 |  |  |  |  |  |

| SMILES | inhibition [2] [%] | IC50 [3] [µM] | IC50 (PC-3) [µM] | IC50 (HepG2) [µM] | IC50 (HeLa [1]) [µM] | IC50 (HCT-116) [µM] | inhibition (HeLa [4]) | inhibition (HeLa [5]) | inhibition (HeLa [6]) | inhibition (HeLa [7]) | inhibition (HeLa [8]) |
| --- | --- | --- | --- | --- | --- | --- | --- | --- | --- | --- | --- |
| c1ccc2c(c1)Cc1c-2n[nH]c1Nc1ccc2c(c1)OCCO2 |  | 0.014 |  |  |  |  |  |  |  |  |  |
